Data: ChEMBL document CHEMBL3098051, “Rational design and synthesis of novel dibenzo[b,d]furan-1,2,3-triazole conjugates as potent inhibitors of Mycobacterium tuberculosis” (Eur J Med Chem, 2014)
In brackets after ≈: the same amount, converted by molar mass.

Tests used:
[1] = Selectivity index, ratio of IC50 for HEK293T cells to MIC for Mycobacterium tuberculosis H37Rv ATCC 27294; format: toxicity, cell-based, HEK-293T; conditions: human, read-out: Selectivity Index
How it was run: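 SI was taken as the approximated IC50 in HEK293T cells (72 h MTT) relative to MIC against H37Rv (agar dilution, 28 days). SI above 10 was counted as nontoxic.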

HEK-293T = experiment: Cytotoxicity against HEK293T cells after 72 hrs by MTT assay; format: cell-based; conditions: Homo sapiens
How it was run: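 Human embryonic kidney 293T cells were exposed to compound for 72 h. Viability was read by cellular conversion of MTT to formazan, and percentage growth of cells was reported.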

[2] = Cytotoxicity against HEK293T cells at 50 ug/ml after 72 hrs by MTT assay; format: cell-based, HEK-293T; conditions: human, read-out: INH
[3] = test system: Mycobacterium tuberculosis; experiment: Antimycobacterial activity against Mycobacterium tuberculosis H37Rv ATCC 27294 assessed as parasite growth inhibition after 28 days by agar dilution method; format: functional; conditions: H37Rv ATCC 27294, 672 h
How it was run: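 Inoculum from fresh Middlebrook 7H11 agar slants with OADC supplement, adjusted to 1 mg/mL wet weight in 0.05% Tween 80 saline and diluted to about 10^7 cfu/mL. Suspension was spotted onto 7H11 agar tubes containing 10-fold serial drug dilutions and incubated at 37 °C. Read at 28 days. MIC was the lowest concentration completely inhibiting growth, run in triplicate at pH 7.40.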

Row | Compound | selectivity ratio [1] | IC50 (HEK-293T) [µg/mL] | cytotoxicity at 72 h, 50 ug/ml [2] [%] | MIC [3] [µg/mL]
1 | CCOC(=O)Cn1cc(-c2ccc3oc4ccccc4c3c2)nn1 | > 25 | > 50 | 38.8 | 1.56 (≈ 4.85 µM)
2 | OCCCCn1cc(-c2ccc3oc4ccccc4c3c2)nn1 | 1 | > 50 | 21.9 | 50 (≈ 163 µM)
3 | c1ccc(Cn2cc(-c3ccc4oc5ccccc5c4c3)nn2)cc1 | 1 | > 50 | 36.1 | 50 (≈ 154 µM)
4 | COc1cccc(Cn2cc(-c3ccc4oc5ccccc5c4c3)nn2)c1 | 25 | < 50 | 62.1 | 0.78 (≈ 2.19 µM)
5 | COc1ccc(Cn2cc(-c3ccc4oc5ccccc5c4c3)nn2)cc1 | 16 | 50 (≈ 141 µM) | 52.7 | 3.12 (≈ 8.78 µM)
6 | Brc1ccc(Cn2cc(-c3ccc4oc5ccccc5c4c3)nn2)cc1 | > 25 | > 50 | 27.8 | 0.78 (≈ 1.93 µM)
7 | Brc1cccc(Cn2cc(-c3ccc4oc5ccccc5c4c3)nn2)c1 | > 10 | > 50 | 12 | 6.25 (≈ 15.5 µM)
8 | O=[N+]([O-])c1ccc(Cn2cc(-c3ccc4oc5ccccc5c4c3)nn2)cc1 | 1 | 50 (≈ 135 µM) | 46.3 | 50 (≈ 135 µM)
9 | COC(=O)c1ccc(Cn2cc(-c3ccc4oc5ccccc5c4c3)nn2)cc1 | 1 | < 50 | 58.1 | 25 (≈ 65.2 µM)
10 | Cc1ccc(C(C)n2cc(-c3ccc4oc5ccccc5c4c3)nn2)cc1 (centres undefined) | 16 | 50 (≈ 141 µM) | 43.1 | 3.12 (≈ 8.83 µM)
11 | COc1ccc(C(C)n2cc(-c3ccc4oc5ccccc5c4c3)nn2)cc1 (centres undefined) | > 16 | > 50 | 18.9 | 3.12 (≈ 8.45 µM)
12 | CC(c1ccc([N+](=O)[O-])cc1)n1cc(-c2ccc3oc4ccccc4c3c2)nn1 (centres undefined) | 2 | > 50 | 38.9 | 25 (≈ 65 µM)
13 | CC(c1ccc2oc3ccccc3c2c1)n1cc(-c2ccc3oc4ccccc4c3c2)nn1 (centres undefined) | 1 | 50 (≈ 116 µM) | 52.6 | 50 (≈ 116 µM)
14 | CC(c1ccc2sc3ccccc3c2c1)n1cc(-c2ccc3oc4ccccc4c3c2)nn1 (centres undefined) | 1 | < 50 | 61.1 | 25 (≈ 56.1 µM)
15 | CC[C@@H](CO)NCCN[C@@H](CC)CO [ETHAMBUTOL] | – | – | – | 3.13 (≈ 15.3 µM)
16 | NNC(=O)c1ccncc1 [ISONIAZID] | – | – | – | 0.1 (≈ 0.729 µM)
17 | CO[C@H]1/C=C/O[C@@]2(C)Oc3c(C)c(O)c4c(O)c(c(/C=N/N5CCN(C)CC5)c(O)c4c3C2=O)NC(=O)/C(C)=C\C=C\[C@H](C)[C@H](O)[C@@H](C)[C@@H](O)[C@@H](C)[C@H](OC(C)=O)[C@@H]1C [RIFAMPIN] | – | – | – | 0.2 (≈ 0.243 µM)
